Assay results taken from publication PMC10447992 (Heliyon, 2023).

Assays:
[1] = MTT cytotoxicity assay, WISH cell line; format: cell-based; settings: human, WISH cells (human amnion)
Outline: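 WISH cells (ATCC via VACSERA) grown in RPMI-1640 with 10% fetal bovine serum at 37 °C, 5% CO2. Seeded at 1.0 × 10^4 cells/well for 48 h, then treated 24 h with a range of concentrations. MTT (5 mg/mL stock) added for 4 h, formazan dissolved in DMSO, A570 read. Viability given as % of untreated cells. IC50 in μg/mL is the concentration giving 50% inhibition versus untreated cells. Doxorubicin reference.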

[2] = Antioxidant activity screening by ABTS method; settings: ABTS radical scavenging, 6 min incubation, absorbance at 734 nm
Outline: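 ABTS radical made from 7 mM ABTS plus 140 mM […], left in the dark at room temperature for 16 h, then diluted 1:44 (v/v) in water. Equal volumes of radical solution and sample mixed in microplate and held 6 min at room temperature. Absorbance read at 734 nm against 100% methanol. Percent inhibition calculated by formula; L-ascorbic acid as reference.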

SMILES	IC50 at 24 h [1] [µM]	ABTS Inhibition % [2] [%]
COc1cccc2c1C(=O)c1c(O)c3c(c(O)c1C2=O)C[C@@](O)(C(=O)CO)C[C@@H]3O[C@H]1C[C@H](N)[C@H](O)[C@H](C)O1 [DOX, doxorubicin]	3.18 ± 0.2	–
O=C1O[C@H]([C@@H](O)CO)C(O)=C1O [L-Ascorbic acid]	–	88.8
